An excerpt weighted towards active compounds, which were near 3.8% of everything screened.
MC4R ag barr = agonists of human melanocortin 4 receptor (MC4R) beta-arrestin | U2OS MC4R beta-arrestin complementation, luminescence; percent of melanotan II response, DMSO zero | activation, % at 8.9 µM | 0.98% of 360,000 active;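 active = activation above a per-plate cutoff, the mean activation of sample wells on that plate plus 3 SD, cut at about 8% in these data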
Target sequence (P32245 whole entry, looked up): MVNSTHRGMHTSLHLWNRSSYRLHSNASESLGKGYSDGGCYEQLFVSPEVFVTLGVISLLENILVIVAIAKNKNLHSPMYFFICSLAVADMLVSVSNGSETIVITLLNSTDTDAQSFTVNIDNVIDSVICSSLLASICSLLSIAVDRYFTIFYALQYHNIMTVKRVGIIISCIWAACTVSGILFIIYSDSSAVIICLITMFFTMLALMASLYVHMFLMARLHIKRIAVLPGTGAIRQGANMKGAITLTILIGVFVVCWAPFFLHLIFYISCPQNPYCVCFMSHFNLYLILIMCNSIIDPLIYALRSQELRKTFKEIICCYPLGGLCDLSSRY
ANO1 block = mouse TMEM16A channel inhibition, primary screen; 1.2% of 310,000 active; Q8BHY3; HEK293 TMEM16A/YFP iodide influx fluorescence, ionomycin; normalized B-score (activity score, 25-100; higher = stronger inhibition) at 10 µM;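 active = ratio plate-corrected score three or more library SD toward inhibition, starting fluorescence score within five deviations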;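 note: score derived from kinetic fluorescence span divided by baseline fluorescence per well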
ANO1 activ = mouse TMEM16A channel activation, primary screen; HEK293 TMEM16A/YFP-H148Q/I152L, iodide quench fluorescence; hits give low values; Q8BHY3; B-score at 10 µM; 0.3% of 340,000 active;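 active = fluorescence-ratio B-score plate-corrected deviation score at least 3 library SD below zero, with starting fluorescence score within 5 deviations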;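 note: channel opened by trigger with iodide after compound preincubation; score built on the fluorescence ratio of max minus min over baseline; more negative score means more quench and so TMEM16A activation or potentiation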
CSC inhib = cancer stem cell inhibition; 1.1% of 300,000 active; inhibition, % at 7.5 µM; cancer stem cell-like cells viability, luminescence; AID 2717; in the data active = inhibition above about 75%; tested in HMLE shEcad cells
Beta cell apopt = blocks beta cell apoptosis | INS-1E cytokine-induced death, ATP luminescence, 48 h; percent of positive-control rescue, neutral wells zero | protection from apoptosis, % (no concentration beside the values) | 0.8% of 300,000 active | AID 435005;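 active = Every replicate reaches about 75%, or at least half do and their mean reaches it too, limit read from the data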;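 note: higher means more ATP so stronger rescue from cytokine killing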
MC4R antagonist = human MC4R antagonism in cAMP assay; 0.48% of 360,000 active; inhibition, % at 6.5 µM; P32245; MC4R-expressing cells, MTII-stimulated cAMP, LANCE TR-FRET; AID 540295;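 active = inhibition above its plate's cutoff, the mean of tested wells on that plate plus 3 SD, cut at about 29% in these data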
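System – human MC4R-expressing U2OS cells · Also added – Melanotan II · Dosing – one concentration, 6.5 µM nominal · Timing – 30-min compound, 1-h challenge, 1-h detection, room temperature · Measured by – Eu-cAMP/anti-cAMP TR-FRET, emission 671 nm · Replicates – singlicate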
TMEM16A reconf = re-confirmation of mouse TMEM16A chloride channel inhibitors | AID 652189 | inhibition, % at 10 µM | HEK293 TMEM16A/YFP-H148Q, iodide quench fluorescence; ionomycin added to raise cell calcium | 39% of 2,300 active | shares compounds with ANO1 block;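 active = mean duplicate percent inhibition, scaled so buffer wells are 0 and the reference blocker 100, over three buffer SD above buffer mean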
HEK293 Ca mobil = counter-screen for TMEM16A inhibitors: effect on calcium mobilization; TMEM16A/YFP HEK293, Fluo4 calcium mobilization; calcium response (% of ionomycin), % at 10 µM; shares compounds with ANO1 block; 2% of 2,300 active;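 active = duplicate-averaged calcium signal over 20% of the ionomycin maximum, relative to buffer baseline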;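 note: each well's signal is peak minus trough fluorescence divided by its pre-addition baseline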
Parental YFP cnt = counter-screen for TMEM16A inhibitors: effect in parental YFP-HEK293 cells. shares compounds with ANO1 block. iodide YFP quench, ionomycin. YFP ratio F(max-min)/F0 at 10 µM. 2,300 tested, under 10 active;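 active = yellow fluorescent protein signal ratio exceeding the buffer control mean by over 5 SD of those controls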;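 note: ratio is mean of duplicate wells from kinetic YFP trace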
ClC-1 rat inh = selectivity of TMEM16A inhibitors: inhibition of rat ClC-1 chloride channel. AID 652236. shares compounds with ANO1 block. CHO ClC-1-YFP, iodide influx fluorescence quench; iodide control reads 0, buffer control 100. 2,300 tested, under 10 active. ratio percent, % at 10 µM;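 active = duplicate-mean ratio percent above the mean of iodide-only control wells, which defines zero, plus 5 of their SD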;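 note: higher percent means stronger block of ClC-1 iodide influx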
A number is an active result; . = inactive; ? = inconclusive; / = no result shown.

SMILES	MC4R ag barr	ANO1 block	ANO1 activ	CSC inhib	Beta cell apopt	MC4R antagonist	TMEM16A reconf	HEK293 Ca mobil	Parental YFP cnt	ClC-1 rat inh
Cc1ccccc1NC(=O)C1CCCN1S(=O)(=O)c1ccc2c(c1)n(C)c(=O)c(=O)n2C (centres undefined)	.	25	.	.	.	.	.	.	.	.
COc1ccc(OCCSc2nc(C)nc3ccccc23)cc1	.	25	.	.	.	.	58.5%	.	.	.
O=C(COC(=O)/C=C/c1cc(Br)ccc1F)NC1CC1	.	/	.	.	.	.	/	/	/	/
COCCN1Cc2cccc(C(=O)NCC3CCN(CC(C)C)C3)c2C1=O (centres undefined)	.	.	.	.	.	.	/	/	/	/
COc1ccc(N2CCN(CC(=O)Nc3ncc(C)s3)CC2)cc1	.	.	.	.	.	.	/	/	/	/
Cc1cc(N2CCN(S(=O)(=O)c3ccc(Cl)c(Cl)c3)CC2)c2ccccc2n1	.	100	.	/	.	.	.	.	.	.
COc1ccc(S(=O)(=O)Nc2ccccc2C(F)(F)F)cc1	.	100	.	.	.	.	.	.	.	.
O=S(=O)(c1ccccc1)N1CCN=C1SCc1c(F)cccc1Cl	.	100	.	.	.	.	.	.	.	.
COc1cc(NCCCCCCCN)c2ncccc2c1	.	.	.	.	.	.	/	/	/	/
N#CC1=C(N)Oc2cc(O)c(C=Nc3ccccc3)cc2C1c1ccccc1 (centres undefined)	.	.	.	.	.	.	.	.	.	.
COCCN(C(=S)Nc1ccc(C(C)C)cc1)C(C)c1cccs1 (centres undefined)	.	25	.	.	.	.	.	.	.	.
CCCc1nc2c(sc3nc4c(cc32)COC(C)(C)C4)c(=O)n1Cc1ccco1	.	25	.	.	.	.	47%	.	.	.
CC(C)n1c(CNC(=O)c2ccccc2F)nnc1SCC(=O)c1ccc(F)cc1	.	/	.	/	/	.	/	/	/	/
CN1c2ccccc2C(O)=C(C(=S)Nc2ccc(F)c(Cl)c2)S1(=O)=O	.	100	.	.	.	.	62%	.	.	.
CN(Cc1cccs1)c1ncnc2sccc12	.	25	.	.	.	.	.	.	.	.
CCc1c(C)nc2nc(SCc3ccccc3Cl)[nH]n2c1=O	.	100	.	.	.	.	26.0%	33.5%	.	.
CC1CN(S(=O)(=O)c2ccc(C(=O)Nc3nnc(-c4ccccn4)o3)cc2)CC(C)O1 (centres undefined)	.	.	.	.	.	.	/	/	/	/
Cc1noc(C)c1COc1cccc(C(=O)OC(C)C#N)c1 (centres undefined)	.	.	.	.	.	.	/	/	/	/
CC(C)c1ccc(NC(=O)Nc2nc(C(N)CCc3ccccc3)cs2)cc1 (centres undefined)	.	/	/	/	/	.	/	/	/	/
COC(=O)c1sc(NC(=O)C2CCCO2)c(C(=O)OC)c1C (centres undefined)	.	25	.	.	.	.	.	.	.	.
Cc1cccc(-c2n[nH]c(=S)n2/N=C/c2cccs2)c1	.	.	.	.	.	.	/	/	/	/
COc1cccc(-c2cc3onc(-c4ccccc4)c3c(=O)n2C)c1	.	25	.	.	.	.	.	.	.	.
CCCC(O)(c1ccc(CC)cc1)C(CN1CCOCC1)c1ccccc1 (centres undefined)	.	.	.	.	.	.	/	/	/	/
CC(=O)Nc1ccc(S(=O)(=O)Nc2cccc(-c3nc4ccccc4o3)c2)cc1	.	100	.	.	.	.	.	.	.	.
Cn1nccc1C(=O)N1CCOCC1	.	.	.	.	.	.	/	/	/	/
SMILES	MC4R ag barr	ANO1 block	ANO1 activ	CSC inhib	Beta cell apopt	MC4R antagonist	TMEM16A reconf	HEK293 Ca mobil	Parental YFP cnt	ClC-1 rat inh
N#C/C(=N\Nc1cccc(Cl)c1)C(=O)c1ccccc1	.	100	.	.	.	.	26%	.	.	.
O=C(Cc1cccc(C(F)(F)F)c1)NCc1cccnc1	.	.	.	.	.	.	/	/	/	/
COC(=O)c1ccc(CNC(=O)COC(=O)CC23CC4CC(CC(Br)(C4)C2)C3)cc1	.	25	.	.	/	.	.	.	.	.
COc1ccc(CC(N)c2csc(Nc3nc(C)cnc3C)n2)cc1 (centres undefined)	.	/	/	/	/	.	/	/	/	/
COc1ccc(NS(=O)(=O)/C=C/c2ccc(OC)c(OC)c2)cc1	.	.	.	.	.	.	/	/	/	/
CC[C@]12c3[nH]c4ccc(Cl)cc4c3CCN1C(=O)[C@@H](CC(=O)NCCCn1ccnc1)C[C@@H]2C(=O)N1CCN(C(=O)c2ccco2)CC1	.	/	/	/	/	.	/	/	/	/
Cc1nn(C(=O)c2ccc3c(c2)OCO3)c(N)c1-c1ccccc1	.	100	.	.	.	.	.	.	.	.
CC(C)c1ccc(NC(=S)Nc2ccc(OC(F)(F)F)cc2)cc1	.	.	.	/	.	.	/	/	/	/
Cc1c(C(=O)OCCOc2ccccc2)[nH]c2c1C(=O)CCC2	.	100	.	.	.	.	25.0%	.	.	.
CCOC(=O)c1nnn(-c2nonc2-n2cccc2)c1CN1CCC(C)CC1	.	100	/	.	.	.	17.5%	.	.	.
CCOC(=O)Cc1csc(NC(=O)Cn2cnc3c2c(=O)n(C)c(=O)n3C)n1	.	.	.	.	.	.	/	/	/	/
Fc1ccc(CSc2nc3ccccc3[nH]2)c2ccccc12	.	100	.	?	.	.	32.5%	.	.	.
CCCCC(CCC(=O)O)(C(=O)OCC)c1csc(Nc2ccccc2)n1 (centres undefined)	.	.	.	.	.	.	/	/	/	/
CC1(C)OC(=O)NC1c1ccccc1 (centres undefined)	.	/	/	/	/	.	/	/	/	/
CN1CCN(/N=C/c2ccc(N(c3ccccc3)c3ccccc3)cc2)CC1	.	100	.	86	.	.	32%	.	.	.
CCC(C(=O)NCc1ccco1)N(C(=O)CNS(=O)(=O)c1ccccc1)c1ccc(OC)cc1 (centres undefined)	.	25	.	/	.	.	.	.	.	.
O=C(Nc1ccc2c(c1)OCO2)C(=O)c1c[nH]c2ccccc12	.	.	.	.	.	.	/	/	/	/
COCCCNc1nc2ccccc2nc1NS(=O)(=O)c1cc(Cl)ccc1Cl	.	25	.	.	.	.	16%	.	.	.
COc1ccc(SC[C@H](Cc2ccccc2)N2CC[C@@H](NC(=O)OCc3ccccc3)CCC2=O)cc1	.	/	.	.	.	.	/	/	/	/
CCN(CC)S(=O)(=O)c1ccc2oc(SCC3CN=C(c4ccc(OC)cc4)S3)nc2c1 (centres undefined)	.	100	.	.	.	.	16%	.	.	.

Bioassay records from PubChem.
